Legend:
Rattus norvegicus [1] = assay: Concentration required for […] inhibition of lower sciatic nerve fructose that became elevated in diabetic nerve in streptozotocin diabetic in vivo rat model; assay type: functional
Sorbitol dehydrogenase [2] = target: T1, Sorbitol dehydrogenase (Rattus norvegicus, UniProt P27867); assay: Concentration required for 50% in vitro activity against rat SDH (sorbitol dehydrogenase)
T1 sequence (P27867 whole entry): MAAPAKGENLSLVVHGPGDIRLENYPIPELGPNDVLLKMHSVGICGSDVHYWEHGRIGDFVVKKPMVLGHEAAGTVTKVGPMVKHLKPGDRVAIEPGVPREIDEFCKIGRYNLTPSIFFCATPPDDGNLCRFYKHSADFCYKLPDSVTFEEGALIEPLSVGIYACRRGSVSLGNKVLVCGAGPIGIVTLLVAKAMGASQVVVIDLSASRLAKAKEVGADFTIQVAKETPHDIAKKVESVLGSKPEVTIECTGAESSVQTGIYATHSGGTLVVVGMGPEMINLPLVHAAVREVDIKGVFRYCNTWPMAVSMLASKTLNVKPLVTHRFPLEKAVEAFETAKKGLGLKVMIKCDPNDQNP

Sorbitol dehydrogenase [3] = target: T2, Sorbitol dehydrogenase (Homo sapiens, UniProt Q00796); assay: Concentration required for 50% for in vitro activity against human SDH (sorbitol dehydrogenase)
T2 sequence (Q00796 whole entry): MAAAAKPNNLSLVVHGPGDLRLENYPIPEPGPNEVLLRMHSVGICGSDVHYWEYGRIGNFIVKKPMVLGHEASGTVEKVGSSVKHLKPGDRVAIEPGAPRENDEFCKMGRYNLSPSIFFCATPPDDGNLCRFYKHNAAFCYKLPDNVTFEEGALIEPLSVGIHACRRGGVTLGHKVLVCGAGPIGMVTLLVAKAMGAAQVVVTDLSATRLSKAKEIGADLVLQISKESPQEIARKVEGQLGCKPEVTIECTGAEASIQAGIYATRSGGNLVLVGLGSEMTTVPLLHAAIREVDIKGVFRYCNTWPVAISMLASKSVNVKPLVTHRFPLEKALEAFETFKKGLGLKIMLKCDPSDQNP

Rattus norvegicus [4] = organism: Rattus norvegicus; assay: % Ability to inhibit lower sciatic nerve fructose that became elevated in diabetic nerve in streptozotocin diabetic rat model at 0.05 mpk; assay type: functional
Procedure, shortened: (§1)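 Chronically diabetic rats were dosed at 0.05 or 1 mg/kg in a chronic test. Sciatic nerve fructose was measured and reported as percent inhibition of the diabetes-induced fructose elevation in sciatic nerve.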

Rattus norvegicus [5] = assay: % Ability to inhibit lower sciatic nerve fructose that became elevated in diabetic nerve in streptozotocin diabetic rat model at 1 mg/kg; assay type: functional; procedure, shortened: as §1
[6] = pKa value was reported; assay type: physicochemical
[7] = target: T3, Sorbitol dehydrogenase (Rattus norvegicus) (UniProt P27867)
T3 sequence (whole entry): T1 sequence (P27867 whole entry)

Sorbitol dehydrogenase [8] = target: T2, Sorbitol dehydrogenase; assay: Concentration required for 50% in vitro activity against human SDH (sorbitol dehydrogenase)
[9] = target: T3, Sorbitol dehydrogenase (Rattus norvegicus); assay: In vitro inhibitory activity against rat sorbitol dehydrogenase and concentration that cause 90% inhibition was reported

| SMILES | ED90 (Rattus norvegicus [1]) | IC50 (Sorbitol dehydrogenase [2]) | IC50 (Sorbitol dehydrogenase [3]) | also measured |
| --- | --- | --- | --- | --- |
| Cc1ncnc(N2C[C@@H](C)N(c3ccnc([C@@H](C)O)n3)[C@@H](C)C2)n1 | 0.3 mg/kg | 5 nM | 7 nM |  |
| Cc1nc(C)nc(N2C[C@@H](C)N(c3ccnc([C@@H](C)O)n3)[C@@H](C)C2)n1 (stereo in doubt; 16a) |  | 9 nM | 16 nM | Ability (Rattus norvegicus [4]): 56% |
| Cc1nc(CO)nc(N2C[C@@H](C)N(c3ccnc([C@@H](C)O)n3)[C@@H](C)C2)n1 |  | 20 nM |  | Ability (Rattus norvegicus [5]): 65% |
| Cc1nc(C)nc(N2C[C@@H](C)N(c3ccnc([C@@H](C)O)n3)[C@@H](C)C2)n1 (stereo in doubt; 16) [listing 1 of 2 here] | 0.05 mg/kg | 4 nM | 5 nM | pKa [6]: 6.2 |
| C[C@H](O)c1nccc(N2C[C@@H](C)N(c3ccnc([C@@H](C)O)n3)[C@@H](C)C2)n1 | 2 mg/kg | 11 nM |  | IC90 [7]: 31 nM; pKa [6]: 6.8; IC50 (Sorbitol dehydrogenase [8]): 10 nM |
| C[C@H](O)c1nccc(N2[C@H](C)CN(c3ccnc(N4CCN(C)CC4)n3)C[C@@H]2C)n1 |  | 32 nM |  |  |
| C[C@@H]1CN(c2ccnc(N3CCN(C)CC3)n2)C[C@H](C)N1c1ccnc([C@@H](C)O)n1 | 1 mg/kg | 6 nM | 4 nM |  |
| Cc1nc(-c2ccccc2)nc(N2C[C@@H](C)N(c3ccnc([C@@H](C)O)n3)[C@@H](C)C2)n1 |  | 39 nM | 43 nM | Ability (Rattus norvegicus [1]): 81% |
| C[C@@H]1CN(c2ncnc(-c3ccccc3)n2)C[C@H](C)N1c1ccnc([C@@H](C)O)n1 | 1 mg/kg | 10 nM | 7 nM |  |
| Cc1cn(-c2nccc(N3C[C@@H](C)N(c4ccnc([C@@H](C)O)n4)[C@@H](C)C3)n2)cn1 | 1 mg/kg | 11 nM | 13 nM |  |
| Cc1nc(C)nc(N2C[C@@H](C)N(c3ccnc([C@@H](C)O)n3)[C@@H](C)C2)n1 (stereo in doubt; 16) [listing 2 of 2 here] |  |  |  | IC90 [9]: 10 nM |
| Cc1cn(-c2nccc(N3C[C@@H](C)N(c4ccnc([C@@H](C)O)n4)[C@@H](C)C3)n2)c(C)n1 | 1 mg/kg | 7 nM | 4 nM |  |
